The text below walks through data of ChEMBL document CHEMBL1157725 (Bioorg Med Chem, 2010).

One test has as its system MCF7. The test can be described thus: Antiproliferative activity against human MCF7 cells after 24 hrs by SRB assay. Type of test: functional, cell-based. Particulars: MCF7, 24 h. The method, boiled down: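 MCF-7 cells are grown for 24 h with or without drug, then for a further 48 h. Total cell protein is measured by sulforhodamine B staining, and the IC₅₀ is derived from it.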

Test [1] is described as follows: Inhibition of tubulin polymerization by turbidimetry. The method, boiled down:
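Tubulin at 10 µM (1.0 mg/mL). Polymerization followed turbidimetrically at 350 nm in temperature-controlled spectrophotometers.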

Test [2] is described as follows: Displacement of [3H]colchicine from tubulin at 50 uM by turbidimetry. Particulars: in the assay text read “by DEAE-cellulose filter method” for “by turbidimetry”. The method, boiled down:
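Binding of [³H]colchicine to tubulin (1.0 µM, 0.1 mg/mL) is measured by the DEAE-cellulose filter method. The radioligand is at 5.0 µM and test agents at 5 or 50 µM. Each is run in triplicate.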

Test [3] can be described thus: Inhibition of tubulin in rat A10 cells assessed as induction of cellular microtubule disassembly after 18 hrs by indirect immunofluorescence technique. Type of test: cell-based. The note with it: A10, 18 h. The method, boiled down: (§1)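 A-10 cells plated on glass coverslips and treated with compound at varying concentrations for 18 h. After fixation, microtubules immunostained with a β-tubulin antibody (indirect immunofluorescence) and nuclei stained with DAPI. Read by fluorescence microscopy. Percentage of cellular microtubule loss estimated visually across the concentration range.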

The test system of the next test is A10. In words: Inhibition of tubulin in rat A10 cells assessed as disappearance of microtubule network at 20 uM after 18 hrs by fluorescence microscopy. Type of test: cell-based. The method, boiled down: as §1
Test [4] can be described thus: Displacement of [3H]colchicine from tubulin at 5 uM by DEAE-cellulose filter method.

Calls of active or inactive are those of the source. The calls are words filed in the database; no cut-off is given here.

`COc1ccc(/C=C/C(=O)c2cc(OC)c(OC)c(OC)c2)cc1O`: the IC50 in the test with MCF7 amounted to 110 nM; in test [1], 2600 nM. Besides, the results for the inhibition in test [2] and in test [4] were 101% and 88%, respectively. Also, the EC50 in test [3] is 980 nM. Moreover, in the test with A10, the result was Active.
